SMILES strings stand for the structures. Active and inactive are the calls of the source. No cut-off for these calls is given here.

The nature of series [1]: Toxicity in BALB/c mouse xenografted with human HCT116 cells assessed as effect on spleen tissue at 60 to 90 mg/kg, po administered twice daily for 4 weeks and measured every 3 days by HE staining based assay. It counts as organism-based, HCT-116. To be noted: in vivo, 672 h, dose 60-90 mg/kg. The gist of the method: (§1)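 Male 5-week BALB/c nude mice (16−18 g), 0.2 mL of 5 × 10⁷ cells/mL HCT-116 injected into right armpit; at ~100 mm³ randomized, 5/group; intragastric 60 or 90 mg/kg twice daily for 4 weeks; tumor volume and body weight every 3 days; after sacrifice heart, liver, spleen, lung, kidney HE-stained.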
In general terms: In xenograft studies the graft and the host belong to different species.

In series [2] the test system is HCT-116. Description: Effect on Wnt/beta-Catenin signaling in human HCT116 cells assessed as reduction in cyclin-D1 mRNA level at 20 uM after 24 hrs by RT-qPCR analysis. It counts as functional, cell-based. The gist of the method:
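HCT-116 cells treated 24 h; total RNA by TRIZOL, one-step RT-qPCR: 55 °C 10 min, 95 °C 1 min, then 39 cycles of 95 °C 10 s and 60 °C 30 s, with melting-curve and no-template controls. β-Actin as internal standard; relative expression by 2^−ΔΔCt, mean ± SD (n = 3).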
Background: Real-time PCR tracks product formation cycle by cycle.

The test system of series [3] is HCT-116. Description: Inhibition of cell stemness in human HCT116 cells assessed as reduction in SOX2 mRNA transcription levels at 20 uM after 24 hrs by RT-qPCR analysis. It counts as functional, cell-based. The gist of the method:
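Sorted ALDH⁺ HCT-116 cells treated 24 h; TRIZOL RNA, one-step RT-qPCR (RT 10 min 55 °C; 95 °C 1 min; 39 cycles 95 °C 10 s/60 °C 30 s) with melting-curve check; β-actin reference; fold change by 2^−ΔΔCt; t test, mean ± SD, n = 3.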

Series [4] can be described thus: Toxicity in BALB/c mouse xenografted with human HCT116 cells assessed as change in body weight at 60 to 90 mg/kg, po administered twice daily for 4 weeks and measured every 3 days. It counts as organism-based, HCT-116. Conditions: in vivo, 672 h, dose 60-90 mg/kg. Put shortly: as §1
Series [5] can be described thus: Toxicity in BALB/c mouse xenografted with human HCT116 cells assessed as effect on lung tissue at 60 to 90 mg/kg, po administered twice daily for 4 weeks and measured every 3 days by HE staining based assay. Conditions: in vivo, 672 h, dose 60-90 mg/kg. It counts as organism-based, HCT-116. Put shortly: as §1
The target of series [6] is T1, Tyrosine-protein kinase ZAP-70 (Homo sapiens) (UniProt P43403).
T1 sequence (whole entry): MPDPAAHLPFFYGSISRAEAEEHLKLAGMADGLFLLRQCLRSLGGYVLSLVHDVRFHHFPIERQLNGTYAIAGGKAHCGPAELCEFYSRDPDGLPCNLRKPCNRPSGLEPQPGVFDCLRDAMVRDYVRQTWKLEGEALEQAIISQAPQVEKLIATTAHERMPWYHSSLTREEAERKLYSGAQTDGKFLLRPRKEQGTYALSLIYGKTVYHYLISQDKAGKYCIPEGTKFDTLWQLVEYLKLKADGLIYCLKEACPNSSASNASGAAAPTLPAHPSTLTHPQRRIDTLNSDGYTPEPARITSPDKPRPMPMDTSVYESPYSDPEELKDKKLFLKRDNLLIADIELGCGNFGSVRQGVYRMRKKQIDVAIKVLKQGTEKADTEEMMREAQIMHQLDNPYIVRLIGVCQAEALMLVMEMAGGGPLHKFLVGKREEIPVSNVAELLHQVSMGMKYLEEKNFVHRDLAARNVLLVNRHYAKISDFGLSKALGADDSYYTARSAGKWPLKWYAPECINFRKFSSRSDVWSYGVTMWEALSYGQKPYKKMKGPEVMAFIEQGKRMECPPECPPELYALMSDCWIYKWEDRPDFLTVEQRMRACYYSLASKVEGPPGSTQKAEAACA
Description: Inhibition of ZAP70 (unknown origin) assessed as residual activity at 1 uM relative to control. Put shortly:
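Commercial profiling service against a 208-kinase panel; single concentration 1 μmol/L; residual kinase activity expressed relative to control.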

In series [7] the test system is HCT-116. Description: Induction of apoptosis in human HCT116 cells assessed as down regulation of pro-caspase 3 level at 20 uM incubated for 24 hrs by Western blot analysis. The series is classed as functional, cell-based. The gist of the method:
(§2)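 HCT-116 cells at 2 × 10⁵ cells/mL in DMEM/10% FBS, grown 12 h at 37 °C, then treated 24 h (vehicle DMSO). Lysates quantified by BCA, run on 10% SDS-PAGE, PVDF transfer, blocked in 5% milk/TBST, primary antibodies 4 °C overnight, HRP secondary 2 h, chemiluminescent detection; normalized to β-actin, n = 3.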

The subject of series [8] is HCT-116. Kind of series: Antitumor activity against human HCT116 cells xenografted in BALB/c athymic nude mouse assessed as tumor growth inhibition at 90 mg/kg, po administered twice daily for 4 weeks and measured every 3 days. Conditions: HCT-116, po, 672 h, read-out: TGI. It counts as functional. Put shortly: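 Male BALB/c athymic nude mice, 5 weeks old, 16−18 g, given 0.2 mL of 5 × 10⁷ cells/mL HCT-116 in right armpit. At about 100 mm³, randomized to groups of five; intragastric dosing twice daily for 4 weeks. Tumor volume and body weight every 3 days; tumors weighed after sacrifice; organs HE-stained.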

The nature of series [9]: Cmax in Sprague-Dawley rat at 25 mg/kg, po measured up to 48 hrs by LC-MS/MS analysis. It counts as ADME, organism-based. Also on record: route oral, dose 25 mg/kg, time <=48. To be noted: in vivo. Put shortly: (§3)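 Overnight-fasted male SD rats (about 250−270 g), three per group, single oral 25 mg/kg; test compound suspended in 5% CMC-Na, control as sodium salt in phosphate buffer. Blood sampled 0.25–48 h, plasma by centrifugation, stored −40 °C, quantified by LC−MS/MS against plasma standard curve (3–3000 ng/mL) with internal standard; model-fitted PK parameters.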

A short description of series [10]: MRT(0 to infinity) in Sprague-Dawley rat at 25 mg/kg, po measured up to 48 hrs by LC-MS/MS analysis. It counts as ADME, organism-based. To be noted: in vivo. Put shortly:
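Overnight-fasted male SD rats (250−270 g, n = 3/group), single oral 25 mg/kg in 5% CMC-Na (reference sodium salt in phosphate buffer); plasma at 0.25–48 h (12 timepoints), stored −40 °C; LC−MS/MS with internal-standard calibration 3–3000 ng/mL; parameters fitted by model.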

Series [11] deals with L02. Kind of series: Cytotoxicity against human L02 cells assessed as reduction in cell viability incubated for 72 hrs by MTT assay. Conditions: L02, 72 h. It counts as cell-based. Put shortly:
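About 5 × 10³ cells/well, seeded overnight at 37 °C, 5% CO₂, in DMEM or RPMI-1640 with 10% FBS and antibiotics. DMSO-dissolved compounds diluted in medium, exposure 72 h.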

The subject of series [12] is HCT-116. Kind of series: Induction of apoptosis in human HCT116 cells assessed as viable cells at 20 uM after 24 hrs by annexin V-FITC/propidium iodide staining based flow cytometry (reference value: 88.3%). The series is classed as functional. To be noted: read-out: Activity. On the technique in general: Flow cytometry measures light scatter and fluorescence of single cells or particles in a stream.

The subject of series [13] is HCT-116. Kind of series: Induction of apoptosis in human HCT116 cells assessed as early apoptotic cells at 20 uM after 24 hrs by annexin V-FITC/propidium iodide staining based flow cytometry (reference value: 1%). The series is classed as functional.
Series [14] is described as follows: AUC(0 to t) in Sprague-Dawley rat at 25 mg/kg, po measured up to 48 hrs by LC-MS/MS analysis. The series is classed as ADME, organism-based. Also on record: route oral, dose 25 mg/kg, time <=48. Conditions: in vivo. Put shortly:
as §3

For series [15], the system named is HCT-116. Description: Effect on Wnt/beta-Catenin signaling in human HCT116 cells assessed as upregulation of DKK1 protein level after 24 hrs by Western blotting analysis. Conditions: dose 5-20 µM. The series is classed as functional, cell-based. The gist of the method: as §2

Consider `O=C(NCCO)c1ccc2c(c1)nc(Nc1cccc(Cl)c1)c1ccncc12`, for which the Activity entry in series [1] is “Non-Toxic”; in series [4], “Non-Toxic”; in [5], “Non-Toxic”; in [6], 26%; in series [13] it was 22.5%; in series [15], “Dose-Dependent Effect”. In addition, the outcome in series [2] and in [7] was Active. Also, the inhibition result in series [3] is “Active”. Moreover, the inhibition in vivo at 90 mg/kg in series [8] is 69%. The compound also returned a maximum concentration (Cmax) in series [9] of 7020 ng/mL. Also, in series [10], the MRT inf stood at 6.26 h. For the same compound, the concentration for half-maximal inhibition (IC50) in series [11] worked out at 96.7 µM. Further, the viability at 20 µM in [12] amounted to 36%. Moreover, the area under the curve AUC(0-t) at 48 h in series [14] stood at 40500 ng·h/mL.

The Cmax is the peak of the concentration-time curve. As usually defined, the MRT inf is the average time that molecules of a dose stay in the body. For orientation: IC50 means the concentration at which inhibition is half-maximal. A word on the AUC(0-t): it is exposure summed from dosing to a finite time, without extrapolation to infinity. A low value points to low exposure.

Values taken from ChEMBL document CHEMBL4808178 (J Med Chem, 2021).
